{
  "source": "ChEMBL document CHEMBL3861961",
  "about": "“Effects of Functional Groups and Sugar Composition of Quercetin Derivatives on Their Radical Scavenging Properties” (J Nat Prod, 2016)",
  "key": {"[1]": {"assay": "Antioxidant activity assessed as DPPH free radical scavenging activity by measuring remaining DPPH at 5 uM after 15 to 60 mins relative to trolox", "assay_type": "functional", "in_short": "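DPPH 74 μM final in H2O/MeOH (5/3), mixed vigorously with sample (0.1 mM stock in MeOH; 5 μM final) and left standing. Absorbance at 545 nm read at 15, 30 and 60 min. Wells without compound served as negative controls. At least three replicates per compound and control.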"}, "[2]": {"assay": "Antioxidant activity assessed as DPPH free radical scavenging activity at 5 uM after 15 to 60 mins in presence of CuSO4.5H2O", "assay_type": "functional", "in_short": "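Samples (0.2 mM in MeOH) mixed 1:1 by volume with CuSO4·5H2O (0.4 mM in MeOH), held 1.5 h at room temperature. DPPH step: 74 μM DPPH final in H2O/MeOH (5/3), sample 5 μM final. Mixture left standing, then absorbance read at 545 nm after 15, 30 and 60 min. Wells without compound were negative controls. At least triplicate.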"}, "[3]": {"assay": "Antioxidant activity assessed as DPPH free radical scavenging activity by measuring decrease in signal intensity at 0.015 mmol measured after 30 mins in presence of 3-Omethylquercetin by 13C-NMR spectroscopy"}},
  "note": "The source made the active and inactive calls. The rule behind the calls is not given here.",
  "data": [
    {"compound": "O=c1c(O[C@@H]2O[C@H](CO)[C@@H](O)[C@H](O)[C@H]2O)c(-c2ccc(O)c(O)c2)oc2cc(O)cc(O)c12", "values": [
      {"measurement": "Activity", "setting": "[1]", "value": "< 70", "unit": "%"},
      {"measurement": "Activity", "setting": "[2]", "value": "Active"}
    ]},
    {"compound": "O=c1c(O[C@@H]2O[C@H](CO)[C@H](O)[C@H](O)[C@H]2O)c(-c2ccc(O)c(O)c2)oc2cc(O)cc(O)c12", "values": [
      {"measurement": "Activity", "setting": "[1]", "value": "< 70", "unit": "%"},
      {"measurement": "Activity", "setting": "[2]", "value": "Active"}
    ]},
    {"compound": "COc1ccc(-c2oc3cc(O)cc(O)c3c(=O)c2O)cc1O", "values": [
      {"measurement": "Activity", "setting": "[2]", "value": "Active"}
    ]},
    {"compound": "O=c1c(O)c(-c2ccc(O)c(O)c2)oc2cc(O)cc(O)c12", "values": [
      {"measurement": "Activity", "setting": "[1]", "value": "< 70", "unit": "%"},
      {"measurement": "Activity", "setting": "[2]", "value": "Active"}
    ]},
    {"compound": "COC(=O)c1cc(O)c(O)c(O)c1", "values": [
      {"measurement": "Activity", "setting": "[3]", "value": "Active"}
    ]},
    {"compound": "COc1cc(O)cc2oc(-c3ccc(O)c(O)c3)c(O[C@@H]3O[C@H](CO)[C@@H](O)[C@H](O)[C@H]3O)c(=O)c12", "values": [
      {"measurement": "Activity", "setting": "[1]", "value": "< 70", "unit": "%"},
      {"measurement": "Activity", "setting": "[2]", "value": "Active"}
    ]},
    {"compound": "COc1c(-c2ccc(O)c(O)c2)oc2cc(O)cc(O)c2c1=O", "values": [
      {"measurement": "Activity", "setting": "[1]", "value": "< 70", "unit": "%"},
      {"measurement": "Activity", "setting": "[2]", "value": "Active"}
    ]},
    {"compound": "COc1cc(-c2oc3cc(O)cc(O)c3c(=O)c2O[C@@H]2O[C@H](CO)[C@@H](O)[C@H](O)[C@H]2O)ccc1O", "values": [
      {"measurement": "Activity", "setting": "[2]", "value": "Active"}
    ]},
    {"compound": "O=C(O[C@H]1[C@H](Oc2c(-c3ccc(O)c(O)c3)oc3cc(O)cc(O)c3c2=O)O[C@H](CO)[C@@H](O)[C@@H]1O)c1cc(O)c(O)c(O)c1", "values": [
      {"measurement": "Activity", "setting": "[2]", "value": "< 35", "unit": "%"}
    ]},
    {"compound": "O=C(O[C@H]1[C@H](O)[C@@H](O)[C@H](Oc2c(-c3ccc(O)c(O)c3)oc3cc(O)cc(O)c3c2=O)O[C@@H]1CO)c1cc(O)c(O)c(O)c1", "values": [
      {"measurement": "Activity", "setting": "[2]", "value": "< 35", "unit": "%"}
    ]},
    {"compound": "COc1cc(-c2oc3cc(O)cc(O)c3c(=O)c2O)ccc1O", "values": [
      {"measurement": "Activity", "setting": "[2]", "value": "Active"}
    ]},
    {"compound": "COc1cc(O)cc2oc(-c3ccc(O)c(O)c3)c(O)c(=O)c12", "values": [
      {"measurement": "Activity", "setting": "[1]", "value": "< 70", "unit": "%"},
      {"measurement": "Activity", "setting": "[2]", "value": "Active"}
    ]},
    {"compound": "COc1cc(-c2oc3cc(O)cc(O)c3c(=O)c2O[C@@H]2O[C@H](CO)[C@H](O)[C@H](O)[C@H]2O)ccc1O", "values": [
      {"measurement": "Activity", "setting": "[2]", "value": "Active"}
    ]},
    {"compound": "O=C(O[C@H]1[C@H](Oc2c(-c3ccc(O)c(O)c3)oc3cc(O)cc(O)c3c2=O)O[C@H](CO)[C@@H](O)[C@@H]1OC(=O)c1cc(O)c(O)c(O)c1)c1cc(O)c(O)c(O)c1", "values": [
      {"measurement": "Activity", "setting": "[2]", "value": "< 35", "unit": "%"}
    ]},
    {"compound": "O=C(OC[C@H]1O[C@@H](Oc2c(-c3ccc(O)c(O)c3)oc3cc(O)cc(O)c3c2=O)[C@H](O)[C@@H](O)[C@@H]1O)c1cc(O)c(O)c(O)c1", "values": [
      {"measurement": "Activity", "setting": "[2]", "value": "< 35", "unit": "%"}
    ]},
    {"compound": "COc1cc(O)cc2oc(-c3ccc(O)c(O)c3)c(O[C@@H]3O[C@H](CO)[C@H](O)[C@H](O)[C@H]3O)c(=O)c12", "values": [
      {"measurement": "Activity", "setting": "[1]", "value": "< 70", "unit": "%"},
      {"measurement": "Activity", "setting": "[2]", "value": "Active"}
    ]},
    {"compound": "O=C(O[C@@H]1[C@@H](O)[C@H](Oc2c(-c3ccc(O)c(O)c3)oc3cc(O)cc(O)c3c2=O)O[C@H](CO)[C@H]1O)c1cc(O)c(O)c(O)c1", "values": [
      {"measurement": "Activity", "setting": "[2]", "value": "< 35", "unit": "%"}
    ]}
  ]
}
